Experimental data from ChEMBL document CHEMBL2429834, “Potent histone deacetylase inhibitors derived from 4-(aminomethyl)-N-hydroxybenzamide with high selectivity for the HDAC6 isoform” (J Med Chem, 2013).
pIC50: −log10 of the molar value. Converted amounts (≈) assume the structure as drawn.

What was measured:
Histone deacetylase 11 = molecular target: T1, Histone deacetylase 11 (Homo sapiens, UniProt Q96DB2); test: Inhibition of full length N-terminal GST-tagged recombinant human HDAC11 expressed in baculovirus using Arg-His-Lys-Lys (Ac) as substrate after 1 hr by fluorescence plate reader analysis
T1 sequence (Q96DB2 whole entry): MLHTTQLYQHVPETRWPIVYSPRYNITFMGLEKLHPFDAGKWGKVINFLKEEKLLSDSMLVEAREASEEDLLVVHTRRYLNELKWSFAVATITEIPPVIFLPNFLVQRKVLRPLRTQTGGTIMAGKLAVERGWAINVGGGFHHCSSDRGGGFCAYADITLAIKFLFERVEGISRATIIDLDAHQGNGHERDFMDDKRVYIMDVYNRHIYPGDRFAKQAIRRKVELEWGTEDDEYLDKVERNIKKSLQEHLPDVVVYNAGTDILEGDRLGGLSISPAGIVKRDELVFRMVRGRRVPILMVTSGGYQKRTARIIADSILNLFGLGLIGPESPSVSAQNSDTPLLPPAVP

Homo sapiens = species on record: Homo sapiens; test: Selectivity ratio of IC50 for full length C-terminal His6x-tagged recombinant human HDAC8 to IC50 for N-terminal GST-tagged recombinant HDAC6 (unknown origin)
[1] = Permeability in human Caco2 cells at pH 7.4; format: ADME, cell-based; details: Caco-2, pH 7.4, read-out: permeability
[2] = Efflux ratio of permeability in human Caco2 cells at pH 7.4; format: ADME, cell-based; details: Caco-2, pH 7.4
[3] = Aqueous thermodynamic solubility of the compound in potassium phosphate monobasic buffer at pH 7.5 after 24 hrs by LC-MS analysis; format: physicochemical; details: read-out: Therm_solubility
[4] = molecular target: 72 kDa type IV collagenase (Homo sapiens) (UniProt P08253); test: Inhibition of MMP2 (unknown origin)
[5] = molecular target: Matrix metalloproteinase-9 (Homo sapiens) (UniProt P14780); test: Inhibition of MMP9 (unknown origin)
[6] = molecular target: T2, Matrix metalloproteinase-17 (Homo sapiens) (UniProt Q9ULZ9); test: Inhibition of MMP4 (unknown origin)
T2 sequence (whole entry): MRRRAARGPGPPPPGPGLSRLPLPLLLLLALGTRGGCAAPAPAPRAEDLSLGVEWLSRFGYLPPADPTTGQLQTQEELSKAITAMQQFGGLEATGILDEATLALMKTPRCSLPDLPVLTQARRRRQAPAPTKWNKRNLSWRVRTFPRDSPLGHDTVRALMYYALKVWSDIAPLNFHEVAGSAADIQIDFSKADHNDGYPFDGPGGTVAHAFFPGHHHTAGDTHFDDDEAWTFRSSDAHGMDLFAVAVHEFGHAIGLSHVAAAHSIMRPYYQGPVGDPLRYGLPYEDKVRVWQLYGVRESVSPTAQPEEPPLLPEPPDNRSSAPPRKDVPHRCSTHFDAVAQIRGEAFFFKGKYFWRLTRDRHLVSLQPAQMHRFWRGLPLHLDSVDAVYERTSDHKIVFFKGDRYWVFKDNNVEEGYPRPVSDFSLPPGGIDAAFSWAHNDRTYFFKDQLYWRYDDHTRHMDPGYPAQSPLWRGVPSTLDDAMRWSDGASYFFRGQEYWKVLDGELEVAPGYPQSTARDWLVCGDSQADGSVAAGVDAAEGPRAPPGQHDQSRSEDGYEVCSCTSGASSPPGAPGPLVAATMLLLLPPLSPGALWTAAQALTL

[7] = molecular target: T3, Protein deacetylase HDAC6 (Homo sapiens) (UniProt Q9UBN7); test: Inhibition of HDAC6 in human HeLa cells assessed as inhibition of acetyl histone hydrolysis at 10 uM after 24 hrs by immunofluorescence assay relative to control; format: cell-based
T3 sequence (whole entry): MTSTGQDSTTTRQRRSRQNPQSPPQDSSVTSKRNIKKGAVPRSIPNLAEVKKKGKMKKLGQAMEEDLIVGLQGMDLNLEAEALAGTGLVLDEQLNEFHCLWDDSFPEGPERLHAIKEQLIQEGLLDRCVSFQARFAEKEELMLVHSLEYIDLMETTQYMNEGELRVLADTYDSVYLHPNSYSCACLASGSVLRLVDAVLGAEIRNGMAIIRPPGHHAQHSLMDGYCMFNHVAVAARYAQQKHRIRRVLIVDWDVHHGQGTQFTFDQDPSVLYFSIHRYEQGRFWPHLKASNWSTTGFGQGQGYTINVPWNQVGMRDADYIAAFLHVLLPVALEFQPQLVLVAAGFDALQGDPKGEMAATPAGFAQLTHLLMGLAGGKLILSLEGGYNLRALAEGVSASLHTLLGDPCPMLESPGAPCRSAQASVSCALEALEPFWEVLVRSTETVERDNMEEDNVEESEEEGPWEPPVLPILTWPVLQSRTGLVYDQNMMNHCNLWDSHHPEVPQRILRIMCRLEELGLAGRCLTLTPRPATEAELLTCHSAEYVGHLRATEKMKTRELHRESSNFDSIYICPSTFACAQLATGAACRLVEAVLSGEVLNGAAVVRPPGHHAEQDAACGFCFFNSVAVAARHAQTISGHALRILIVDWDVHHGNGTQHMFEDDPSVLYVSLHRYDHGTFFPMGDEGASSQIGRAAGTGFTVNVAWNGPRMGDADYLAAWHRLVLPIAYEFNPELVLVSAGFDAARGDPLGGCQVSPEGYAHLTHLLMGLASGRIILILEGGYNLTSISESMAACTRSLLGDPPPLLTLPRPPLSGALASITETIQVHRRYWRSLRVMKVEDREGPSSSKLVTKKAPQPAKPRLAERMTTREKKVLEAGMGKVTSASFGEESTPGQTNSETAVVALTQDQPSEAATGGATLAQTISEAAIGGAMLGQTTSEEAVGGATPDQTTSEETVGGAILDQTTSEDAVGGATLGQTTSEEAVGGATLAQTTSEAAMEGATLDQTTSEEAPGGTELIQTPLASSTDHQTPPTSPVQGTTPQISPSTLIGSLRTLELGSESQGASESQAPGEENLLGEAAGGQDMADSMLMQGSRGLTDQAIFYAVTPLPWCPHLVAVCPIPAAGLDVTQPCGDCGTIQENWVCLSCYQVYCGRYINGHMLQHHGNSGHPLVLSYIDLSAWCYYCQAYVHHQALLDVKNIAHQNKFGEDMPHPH
In short: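 HeLa cells (8000/well, MEM with 10% FBS) given compound 24 h (histone) or 6 h (tubulin). Fixed in 4% paraformaldehyde, permeabilized with 0.5% Triton X-100, stained with anti-acetyl-lysine or anti-acetyl-tubulin and Alexa 488 secondary plus Hoechst. Imaged at nine sites per well, 20×; percent inhibition relative to 0.2% DMSO controls.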

Chain of 72 kDa type IV collagenase (Homo sapiens) (P08253 110-660 limits assumed): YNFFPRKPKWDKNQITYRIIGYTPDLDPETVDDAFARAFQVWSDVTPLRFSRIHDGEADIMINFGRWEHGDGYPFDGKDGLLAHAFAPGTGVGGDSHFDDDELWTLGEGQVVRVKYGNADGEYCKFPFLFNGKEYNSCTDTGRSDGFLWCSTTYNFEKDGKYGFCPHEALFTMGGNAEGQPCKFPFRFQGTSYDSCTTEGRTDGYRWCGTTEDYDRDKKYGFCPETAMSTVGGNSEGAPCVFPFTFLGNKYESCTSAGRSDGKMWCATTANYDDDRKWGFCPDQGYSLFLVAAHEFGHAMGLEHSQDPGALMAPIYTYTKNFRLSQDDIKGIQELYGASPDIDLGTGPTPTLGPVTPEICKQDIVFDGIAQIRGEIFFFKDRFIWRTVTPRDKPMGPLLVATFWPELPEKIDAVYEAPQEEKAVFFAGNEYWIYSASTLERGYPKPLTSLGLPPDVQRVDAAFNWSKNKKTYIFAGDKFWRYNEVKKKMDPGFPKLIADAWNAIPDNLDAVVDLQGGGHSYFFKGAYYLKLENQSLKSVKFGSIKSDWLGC
Chain of Matrix metalloproteinase-9 (Homo sapiens) (P14780 whole entry): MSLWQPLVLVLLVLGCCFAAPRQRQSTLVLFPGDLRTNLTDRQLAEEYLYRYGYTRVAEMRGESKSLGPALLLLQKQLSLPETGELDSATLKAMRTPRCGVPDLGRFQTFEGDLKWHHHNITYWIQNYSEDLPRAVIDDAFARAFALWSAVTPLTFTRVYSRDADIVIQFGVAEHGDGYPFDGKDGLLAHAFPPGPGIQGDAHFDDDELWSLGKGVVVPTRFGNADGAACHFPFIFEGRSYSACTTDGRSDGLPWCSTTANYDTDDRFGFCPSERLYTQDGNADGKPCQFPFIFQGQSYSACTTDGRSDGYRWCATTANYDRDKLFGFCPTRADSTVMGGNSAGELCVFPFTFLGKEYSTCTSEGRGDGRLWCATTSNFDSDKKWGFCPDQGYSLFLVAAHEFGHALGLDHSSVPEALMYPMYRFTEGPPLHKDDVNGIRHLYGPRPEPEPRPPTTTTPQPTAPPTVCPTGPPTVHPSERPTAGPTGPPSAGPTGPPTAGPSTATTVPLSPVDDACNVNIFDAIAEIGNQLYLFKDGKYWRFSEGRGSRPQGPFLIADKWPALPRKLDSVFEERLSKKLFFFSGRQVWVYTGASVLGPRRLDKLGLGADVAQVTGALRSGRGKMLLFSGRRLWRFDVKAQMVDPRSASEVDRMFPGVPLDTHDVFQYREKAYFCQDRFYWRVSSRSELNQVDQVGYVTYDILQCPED

Compound | pIC50 (Histone deacetylase 11) | Ratio IC50 (Homo sapiens) | also measured
CC(C)(C)C(=O)N1Cc2ccc(C(=O)NO)cc2C1 | < 4.30 | 40 | 
Cn1cccc1C(=O)N1Cc2ccc(C(=O)NO)cc2C1 | < 4.30 | 40 | 
Cn1cccc1C(=O)NCc1ccc(C(=O)NO)cc1 |  | 40 | inhibition [7]: 26%

Further lines, with some results ahead:

pIC50 (Histone deacetylase 11) | Ratio IC50 (Homo sapiens) | Compound | also measured
< 4.30 |  | Cn1cccc1C(=O)N1CCc2cc(C(=O)NO)ccc2C1 | Papp [1]: 22 ×10⁻⁶ cm/s; efflux ratio [2]: 1.5; solubility thermodynamic at 24 h [3]: 2000 µM (≈ 599 µg/mL); INH [4]: > 100 µM; INH [5]: > 100 µM; INH [6]: > 100 µM
< 4.30 | 40 | Cn1cccc1C(=O)N1CCCc2cc(C(=O)NO)ccc2C1 | 
< 4.30 | 40 | CC(C)(C)C(=O)N1CCc2cc(C(=O)NO)ccc2C1 | 
